Data taken from paper PMC11182071 (Journal of Enzyme Inhibition and Medicinal Chemistry, 2024).

What was measured:
PTP1B [1] = target: T1, PTP1B (Homo sapiens, UniProt P18031); experiment: Protein tyrosine phosphatase 1B inhibition assay; type: biochemical; details: for inhibition at 50 µM: read-out: PTP1B inhibition (% at 50 μM)
T1 sequence (P18031 1-435): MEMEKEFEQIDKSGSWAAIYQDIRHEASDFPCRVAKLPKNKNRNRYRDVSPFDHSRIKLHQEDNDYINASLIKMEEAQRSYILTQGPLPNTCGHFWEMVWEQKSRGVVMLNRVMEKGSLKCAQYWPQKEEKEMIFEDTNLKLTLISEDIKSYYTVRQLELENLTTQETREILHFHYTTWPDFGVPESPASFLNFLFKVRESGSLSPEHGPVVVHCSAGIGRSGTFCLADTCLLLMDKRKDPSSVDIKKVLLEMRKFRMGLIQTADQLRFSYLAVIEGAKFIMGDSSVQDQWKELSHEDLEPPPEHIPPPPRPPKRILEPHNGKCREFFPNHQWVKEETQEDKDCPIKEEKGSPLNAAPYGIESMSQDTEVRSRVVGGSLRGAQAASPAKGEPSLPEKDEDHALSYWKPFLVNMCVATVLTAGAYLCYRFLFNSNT

α-glucosidase = experiment: α-Glucosidase inhibition assay; type: biochemical, yeast; details: for α-glucosidase inhibition (% at 50 μM): mean ± SD, n=3
PTP1B [2] = target: T1, PTP1B; experiment: PTP1B inhibition kinetic assay; type: biochemical
Outline: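 PTP1B at 100 nM reacted with p-nitrophenyl phosphate at 1, 2, 5 and 10 mM and test compound at 0, 0.5, 1.0 and 5.0 μM. Absorbance read every 3 min. Velocity taken from the time–Δabs plot. Inhibition mode from Lineweaver-Burk double-reciprocal plots; Ki from Dixon plots. Triplicate.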

Solubility observations = type: physicochemical; details: medium not stated
α-amylase = target: T2, α-amylase (Sus scrofa, UniProt P00690); experiment: α-amylase inhibition assay; type: biochemical, porcine; details: read-out: α-amylase inhibition (% at 250 μM)
T2 sequence (P00690 16-511): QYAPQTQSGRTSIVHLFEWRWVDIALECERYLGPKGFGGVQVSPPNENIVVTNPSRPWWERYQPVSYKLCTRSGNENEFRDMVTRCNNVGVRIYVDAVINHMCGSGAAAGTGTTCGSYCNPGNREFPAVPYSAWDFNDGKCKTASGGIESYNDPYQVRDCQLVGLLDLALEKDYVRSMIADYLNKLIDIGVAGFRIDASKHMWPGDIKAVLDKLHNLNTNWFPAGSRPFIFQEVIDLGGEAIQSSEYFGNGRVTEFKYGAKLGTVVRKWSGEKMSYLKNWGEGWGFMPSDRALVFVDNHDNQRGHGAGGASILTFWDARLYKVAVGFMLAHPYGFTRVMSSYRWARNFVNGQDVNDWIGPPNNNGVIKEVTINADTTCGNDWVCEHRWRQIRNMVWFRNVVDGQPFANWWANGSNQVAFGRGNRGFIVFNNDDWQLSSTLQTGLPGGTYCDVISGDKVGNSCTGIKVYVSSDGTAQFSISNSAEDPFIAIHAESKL

[3] = system: insulin-resistant HepG2 cells; experiment: In vitro glucose consumption assay in insulin-resistant HepG2 cells; type: cell-based, human; details: 24 h treatment; vs model group
Outline: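 HepG2 seeded in 6-well plates at 1 × 10^5 cells/well for 24 h. Serum-starved 2 h, then made insulin-resistant with 1 × 10−6 mol/l insulin for 48 h at 37 °C, 5% CO2. Groups: control, model, low/middle/high dose of free or liposomal test compound (top 100 μg/mL), blank liposome. After 24 h treatment, medium glucose measured by glucose oxidase kit; consumption = blank-well minus sample-well glucose. Mean ± SD, n = 3.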

Compound | inhibition at 50 µM (PTP1B [1]) [%] | α-glucosidase inhibition (% at 50 μM) (α-glucosidase) [%] | inhibition at 250 µM (α-amylase) [%] | further results
C[C@H]1O[C@H](O[C@H]2[C@H](O)[C@@H](O)[C@@H](O[C@H]3[C@H](O)[C@@H](O)C(O)O[C@@H]3CO)O[C@@H]2CO)[C@H](O)[C@@H](O)[C@@H]1N[C@H]1C=C(CO)[C@@H](O)[C@H](O)[C@H]1O (stereo partly drawn) [Acarbose, reference compound] |  | 96.51 ± 0.02 |  | 
CC(C)=C[C@H]1C=C([C@H]2CC[C@]3(C)[C@@H]2CC[C@@H]2[C@@]4(C)CC[C@H](O)C(C)(C)[C@@H]4CC[C@]23C)C(=O)O1 [Compound 7, gypensapogenin D] | 83.49 ± 0.62 | 61.94 ± 1.54 | 11.6 ± 1.24 | Ki (PTP1B [2]): 4.29 µM; Inhibition type against PTP1B (Lineweaver-Burk plot) (PTP1B [2]; Lineweaver-Burk double reciprocal plot): competitive inhibitors; IC50 (PTP1B [1]): 8.17 ± 0.63 µM; Solubility (Solubility observations): poorly solubility; IC50 (α-glucosidase; read-out: α-glucosidase IC50, mean ± SD of three replications): 27.15 ± 0.17 µM; Glucose consumption in insulin-resistant HepG2 cells [3]: did not improve the reduction of glucose consumption
[Na+].[Na+].[Na+].[O]=[V]([O-])([O-])[O-] [Na3VO4, reference compound] |  |  |  | PTP1B inhibition (% at 50 μM) (PTP1B [1]; 50 μM, mean ± SD, n=3): 98.07 ± 0.51%
CC(C)=C1CC=C([C@H]2CC[C@]3(C)[C@@H]2CC[C@@H]2[C@@]4(C)CC[C@H](O)C(C)(C)[C@@H]4CC[C@]23C)C1=O [Compound 6, gypensapogenin C] | 78.9 ± 0.87 | 24.64 ± 0.65 |  | 

Further lines, with some results ahead:

inhibition at 50 µM (PTP1B [1]) [%] | α-glucosidase inhibition (% at 50 μM) (α-glucosidase) [%] | inhibition at 250 µM (α-amylase) [%] | Compound | further results
67.1 ± 1.33 | 25.55 ± 1.75 |  | CC(C)=C1CC([C@H]2CC[C@]3(C)[C@@H]2CC[C@@H]2C4=C(CC[C@]23C)C(C)(C)[C@@H]2CC[C@H]4O2)=CC1=O [Compound 5, gypensapogenin B] | 
65.9 ± 1.69 | 25.80 ± 0.71 | 31.81 ± 0.02 | CC(C)=C1CC=C([C@H]2CC[C@]3(C)[C@@H]2CC[C@@H]2C4=C(CC[C@]23C)C(C)(C)[C@@H]2CC[C@H]4O2)C1=O [Compound 4, gypensapogenin A] | 
